An excerpt weighted towards active compounds, which were near 3% of everything screened.
PLCb3 inh: inhibitors of human phospholipase C beta3; Q01970; Purified PLC-beta3, fluorogenic substrate, fluorescence; inhibition, % at 12.2 µM; 370,000 compounds, 0.18% hits; in the data active = inhibition above about 11%;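 also: 0% = median of compound wells on plate and 100% = full blocker control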
CendR NRP1 mod: NRP-1/CendR interaction modulation | O14786 | FAM-RPARPAR peptide binding to NRP-1, fluorescence polarization | inhibition, % at 25 µM | 360,000 compounds, 0.85% hits;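 active = inhibition or corrected inhibition above about 18%, plus a signal ratio from 0.5 to 1.5, limit read from the data, passing the limit was not always enough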
PLC-gamma1 inh: PLC-gamma1 (human) inhibition, primary screen | P19174 | AID 720700 | 370,000 compounds, 0.84% hits | inhibition, % at 12.2 µM | purified PLC-gamma1, fluorogenic substrate, fluorescence; in the data active = inhibition above about 9.5%
DDE Tn6 FP inh: DD(E)-Tn6 binding inhibition, primary FP screen. P02675. Fibrin DD(E) TRITC-Tn6 fluorescence polarization displacement. inhibition, % at 8.3 µM. 370,000 compounds, 0.21% hits. AID 720509;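 active = inhibition above a per-campaign cutoff: mean of compounds within control limits plus 3 SD, cut at about 15% in these data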;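 also: 0% = median of all compound wells on the plate and 100% = blocking peptide control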
Tn7 DDE FP: disrupts Tn7 cyclic peptide binding to fibrin D-Dimer-E complex. P02675. FP displacement of FITC-Tn7 peptide from fibrin DD(E); 0% = median of compound wells per plate. inhibition, % at 8.3 µM. 370,000 compounds, 0.13% hits. AID 720508;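 active = inhibition above the mean of compounds falling within the control limits plus 3 SD of them, cut at about 14% in these data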;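 also: 0% = plate median of compound wells and 100% = 10 µM Aha-Tn7 peptide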
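Assay system: Human clot-derived fibrin DD(E) complex | Buffer or medium: Tris/NaCl/CaCl2 buffer, pH 7.8 | Repeats: One replicate per compound | Benchmarks: Aha-Tn7 high control | Measure: % inhibition scaled between sample-field median and high-control FP | Schedule: 10 min plus 3 h, room temperature | Signal: Fluorescence polarization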
proKLK7 act: activates the human kallikrein-7 zymogen; P49862; purified proKLK7, EDANS-DABCYL substrate fluorescence; 100% is mature enzyme control, 0% vehicle; activation, % at 7 µM; 370,000 compounds, 0.9% hits; AID 652039;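 active = activation above the mean of all tested compounds plus 3 SD, computed per campaign excluding outliers beyond control limits, cut at about 13% in these data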
* hit, by the source's call; i = inactive; / = not tested or not shown.

SMILES	PLCb3 inh	CendR NRP1 mod	PLC-gamma1 inh	DDE Tn6 FP inh	Tn7 DDE FP	proKLK7 act
O=C(c1cccs1)N1C[C@H](O)[C@@H](n2cc(C3CC3)nn2)C[C@@H]1c1ccccc1	4.4	5.1	11.1*	-0.9	0.5	0.3
O=C1CCC[C@H]2Cc3nc4cc5c(cc4cc3C[C@]23CCCN13)OCO5	-3.7	/	-2.3	-3.7	-1.8	/
Cc1ccc(C)c(NC(=O)C(=O)NCCCN2CCOCC2)c1	0.3	33.3*	1.9	4.8	5.9	0.3
N#Cc1c(C(F)(F)F)cc(-c2ccccc2)[nH]c1=O	-467.2	5.4	-377.8	9.0	5.6	25.5*
CC1CC(C)CN(S(=O)(=O)N2CCCC(C(=O)NCCCN3CCCCC3C)C2)C1 (stereo unspecified)	-1.7	11.4	1.2	4.6	0.1	0.3
O=C(c1cnn2c(C(F)(F)F)cc(-c3ccco3)nc12)N1CCCCCC1	-307.9	1.0	-239.6	-7.9	-3.5	0.0
O=C1CSc2ccc(C(=O)N3CCCC(C(=O)N4CCCN(Cc5ccccc5)CC4)C3)cc2N1 (stereo unspecified)	-1.7	/	2.7	0.8	9.1	0.7
Cc1ccc(C)c(S(=O)(=O)N2CCN(C(=O)CSc3ccccc3F)CC2)c1	-1.9	23.7*	0.1	-11.4	-4.1	-0.2
CN1CCCc2cc(C=O)ccc21	-11.7	0.8	-9.6	0.6	1.3	-0.3
C[C@@H]1C[C@H]2[C@@H](C)C(=O)N3[C@H](c4ccccc4)[C@H](C)C[C@H]3[C@@H](C)C(=O)N2[C@@H]1c1ccccc1	-4.5	/	2.6	-1.2	5.2	0.9
CC1CCN(C(=O)c2[nH]cnc2C(=O)NCc2ccc(CNC(=O)OC(C)(C)C)cc2)CC1	-0.7	30.0*	-0.5	3.3	0.7	0.6
COc1cc(OC)c2c(=O)cc(-c3ccccc3)oc2c1	-463.6	2.2	-375.8	4.6	2.2	7.1
C[C@@H]1ON(C)[C@H]2C[C@H]3c4[nH]c5c(-c6ccc7c(c6)OCO7)cccc5c4CCN3C[C@@H]12	-8.5	/	-10.6	-1.1	-6.7	0.7
O=C(Nc1ccc(C(F)(F)F)cc1)c1cc(S(=O)(=O)NCC2COc3ccccc3O2)ccc1F (stereo unspecified)	0.2	82.4*	-0.4	-5.0	-1.2	-0.8
CNC(=O)Nc1ccccc1C(=O)NCc1ccccc1	-3.4	27.1*	-3.2	-1.9	-1.6	-0.7
CC(OC(=O)C1CCCC1)C(=O)Nc1ncc(Cl)cc1Cl (stereo unspecified)	-7.5	22.2*	-4.5	-2.6	1.4	-0.9
COC(=O)[C@]12C[C@H](CC(=O)NCC34CC5CC(CC(C5)C3)C4)C(=O)N(Cc3cccc4ccccc34)C1=C[C@H](C(C)(C)C)O[C@@H]2C	4.3	/	-2.0	7.4	8.2	0.6
CN1CCN(NC(=O)c2ccc(F)cc2)CC1	-0.6	12.5	1.2	-7.9	-4.5	0.2
CCC1CCCN1Cn1cnc2c([nH]c3ccccc32)c1=O (stereo unspecified)	-9.3	2.3	-7.9	1.6	-8.7	1.9
CC(=O)Nc1cc(Cl)c(N=Cc2ccc(O)cc2O)cc1Cl	-16.8	3.7	-10.0	16.8*	-6.1	0.0
CCC1CCCCN1CCCNC(=O)C1CCCN(S(=O)(=O)N2CC(C)CC(C)C2)C1 (stereo unspecified)	-7.0	27.3*	2.5	-11.1	-1.1	1.4
CN(C)c1cc(Nc2ccc(O)cc2)c([N+](=O)[O-])c2nonc12	-4.2	-8.8	0.2	-8.0	8.5	0.1
Cc1ccccc1-c1noc(-c2ccccc2C(=O)N2CCCC2)n1	0.0	20.1*	-0.7	3.4	-1.1	0.3
CN1C(=O)[C@H]2[C@@H](/C=C/c3ccccc3)N3C(=O)CN(Cc4ccccn4)C(=O)[C@@]3(Cc3ccccc3)[C@H]2C1=O	-2.0	28.9*	3.2	-2.6	-5.5	-0.3
Cc1nc(-c2ccccc2)nc2sc(C(=O)c3ccc(F)cc3)c(N)c12	-24.3	-18.7	-10.0	-0.1	5.5	-0.3
SMILES	PLCb3 inh	CendR NRP1 mod	PLC-gamma1 inh	DDE Tn6 FP inh	Tn7 DDE FP	proKLK7 act
COC(=O)c1cc(-c2cccs2)c(=O)n2c1CCC2	-231.8	/	-174.3	1.1	1.4	6.0
CC(C)(C)[C@H]1COC(=O)[C@H](NC(=O)OCC2c3ccccc3-c3ccccc32)C/C=C\C[C@@H](CC(=O)N[C@@H](CO)Cc2ccccc2)C(=O)N1	-2.4	19.2*	-3.0	-0.6	-7.6	0.3
CCNC(=O)C1(C)CCN(Cc2ccccc2-c2ccccc2)C1 (stereo unspecified)	0.2	-7.3	-0.7	-1.9	6.1	-5.4
CCC(=O)NC(=S)Nc1ccc(S(=O)(=O)NC(C)=O)cc1	3.1	24.7*	2.3	-6.8	1.8	0.0
CCOC(=O)C1(Cc2cccc(OC)c2)CCN(Cc2cccn2-c2nccs2)CC1	3.6	2.4	-0.2	3.9	5.8	0.5
COc1ccc(CNC(=O)c2c(N)n(CCCN3CCOCC3)c3nc4ccccc4nc23)cc1	i	-8.0	i	-1.2	0.6	-30.8
CCCCN(CCCNC(=O)Cn1nc(CC)n2c(cc3sc(C)cc32)c1=O)Cc1ccccc1	-9.7	13.5	3.9	1.8	2.5	-0.4
CC(C)(C)n1nnnc1CN(Cc1ccco1)Cc1cc2cc3c(cc2[nH]c1=O)OCO3	i	-13.2	i	4.4	-3.0	28.2*
O=C(/C=C/c1cccc(Br)c1)OCC(=O)N1CCN(c2ccccc2)CC1	-4.4	27.1*	1.8	-0.8	-1.8	0.2
COc1ccc(/C=N/NC(=O)c2ccncc2)c(OC)c1	-24.2	-6.8	-15.2	13.8	1.9	-2.2
Clc1cccc(CN2CCC(Cc3ccccc3)CC2)c1	2.8	-8.9	1.7	0.0	-0.5	0.1
Cc1nn(S(=O)(=O)c2ccccc2)c(C)c1Sc1ccc([N+](=O)[O-])cc1	1.6	-6.3	0.7	1.9	-8.1	0.1
COc1ccc(NC(=O)c2cc(S(=O)(=O)NCC3COc4ccccc4O3)ccc2F)cc1 (stereo unspecified)	3.7	13.4	2.5	-5.3	5.3	0.4
CCOc1ccc(/C=C2\SC(=S)N(CCC(=O)N(CCO)c3ccccc3)C2=O)cc1	-6.4	0.3	-0.4	-7.0	-5.4	0.3
O=C(C[C@H]1C/C=C\C[C@@H](Cc2ccc(F)cc2)C(=O)O[C@H](c2ccccc2)CNC1=O)NCCO	1.2	17.8*	1.7	4.7	2.5	-0.2
CCOc1ccc(NC(=O)CN2C(=O)C(C)SC(C)C2=O)cc1 (stereo unspecified)	-2.8	25.4*	2.0	1.0	-8.1	-0.3
COc1ccccc1CNC(=O)NCCCN1CCN(c2ccc(F)cc2)CC1	-2.0	/	1.7	-3.5	-2.7	-0.4
CCOC(=O)[C@]12CCCC=C1N(CCC1=CCCCC1)C(=O)[C@H](CC(=O)NCCC(C)C)C2	1.1	20.5	4.2	-1.5	-0.4	0.0
